Measured values pooled from the literature.
Each line is one published result; the experiments were not run side by side.

| Structure (SMILES) | assay | test system | setting | quantity | value |
| --- | --- | --- | --- | --- | --- |
| CC[C@H](C)[C@H](NC(=O)[C@H](CC(C)C)NC(=O)[C@H](Cc1c[nH]c2ccccc12)NC(=O)[C@H](CCC(N)=O)NC(=O)[C@@H](NC(=O)[C@H](Cc1ccccc1)NC(=O)[C@H](C)NC(=O)[C@H](CCCCNC(=O)COCCOCCNC(=O)COCCOCCNC(=O)CC[C@H](NC(=O)CCCCCCCCCCCCCCCCCCC(=O)O)C(=O)O)NC(=O)[C@H](CCC(N)=O)NC(=O)[C@H](C)NC(=O)[C@@H](NC(=O)[C@H](CCCCN)NC(=O)[C@H](CC(=O)O)NC(=O)[C@H](CC(C)C)NC(=O)C(C)(C)NC(=O)[C@@H](NC(=O)[C@H](CO)NC(=O)[C@H](Cc1ccc(O)cc1)NC(=O)[C@H](CC(=O)O)NC(=O)[C@H](CO)NC(=O)[C@@H](NC(=O)[C@H](Cc1ccccc1)NC(=O)[C@@H](NC(=O)CNC(=O)[C@H](CCC(=O)O)NC(=O)C(C)(C)NC(=O)[C@@H](N)Cc1ccc(O)cc1)[C@@H](C)O)[C@@H](C)O)[C@@H](C)CC)[C@@H](C)CC)C(C)C)C(=O)N[C@@H](C)C(=O)NCC(=O)NCC(=O)N1CCC[C@H]1C(=O)N[C@@H](CO)C(=O)N[C@@H](CO)C(=O)NCC(=O)N[C@@H](C)C(=O)N1CCC[C@H]1C(=O)N1CCC[C@H]1C(=O)N1CCC[C@H]1C(=O)N[C@@H](CO)C(N)=O |  | human, plasma | subcutaneous, 0.5 mg, multiple doses, healthy volunteers | Cmax | 77.8 ng/mL |
| N=c1c2c(-c3ccccc3)c(-c3ccccc3)n(Cc3ccccc3)c2ncn1[C@H]1CC[C@H](O)CC1 |  | Caco-2 | 3 µM, 2 h, pH 7.4 | efflux ratio | 10 |
| N=C(N)NCCC[C@@H](NC(=O)[C@@H](N)Cc1ccccc1)C(=O)N[C@@H](Cc1ccccc1)C(=O)N[C@@H](CCCCN)C(N)=O |  | human, plasma | subcutaneous, 5 mg, multiple doses, once daily, patients | Cmax | 212 ng/mL |
| C[C@]12CC[C@H](n3ccnc3)CC1=CC[C@@H]1[C@@H]2CC[C@]2(C)C(n3cnc4ccccc43)=CC[C@@H]12.Cl |  | male CD-1 mouse, plasma | oral, 10 mg/kg | Tmax | 13.3 h |
| COc1ccc(C[C@@H]2NC(=O)[C@H]([C@@H](C)O)NC(=O)[C@@H]3[C@@H]4CCN3C(=O)[C@@H]3Cc5cn(c6ccc(F)cc56)CCCCCCN(Cc5ccc(cc5)CCNC(=O)[C@]5(C)CCCN5C2=O)C(=O)CCC(=O)N[C@@H](C)C(=O)N[C@H](CNC(=O)CCCCC[N+](C)(C)C)C(=O)N[C@@H](Cc2cccc(c2)CNC(=O)CO4)C(=O)N3)cc1 |  | human, plasma | oral, 200 mg, single dose | Cmax | 7.84 nM |
| C[C@H]1O[C@@H](O[C@H]2[C@@H](O)C[C@H](O[C@H]3[C@@H](O)C[C@H](O[C@H]4CC[C@@]5(C)[C@H](CC[C@@H]6[C@@H]5C[C@@H](O)[C@]5(C)[C@@H](C7=CC(=O)OC7)CC[C@]65O)C4)O[C@@H]3C)O[C@@H]2C)C[C@H](O)[C@@H]1O |  | Caco-2 | 10 µM, 1 h, pH 7.4 | efflux ratio | 5.33 |
| CC(=C/C=C/C(C)=C/C(=O)O)/C=C1\CCCc2ccccc21 |  | human, plasma | oral, 5 mg, single dose, fasted, healthy volunteers | Cmax | 46.9 ng/mL |
| N#Cc1cc(NC(=O)[C@H]2c3ccccc3C(=O)N(CC(F)(F)F)[C@@H]2c2cccnc2)ccc1F | general toxicity | beagle dog | oral, multiple doses | NOAEL | 30 mg/kg |
